Experimental data: ChEMBL document CHEMBL3751694, “1-Piperazinylphthalazines as potential VEGFR-2 inhibitors and anticancer agents: Synthesis and in vitro biological evaluation” (Eur J Med Chem, 2016)

Assays:
Type in all cases: functional
[1] = test system: MCF7; experiment: Growth inhibition of human MCF7 cells at 10 uM after 48 hrs by SRB method; details: MCF7, 48 h, read-out: GI
Outline: (§1)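 NCI 56-line primary screen at a single 10^-5 M concentration. Cells grown in RPMI 1640 with 5% FBS and 2 mM L-glutamine, plated at 5000–40,000 cells/well, then preincubated for 24 h. Exposure was 48 h at 37 °C and 5% CO2. Adherent cells were fixed with cold TCA at 10% final, suspension cells at 16%. Staining used 0.4% SRB, read at 515 nm. Results are % growth inhibition relative to control.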

[2] = Growth inhibition of human PC3 cells at 10 uM after 48 hrs by SRB method; details: PC-3, 48 h, read-out: GI; outline: as §1
[3] = Growth inhibition of human UO31 cells at 10 uM after 48 hrs by SRB method; details: UO-31, 48 h, read-out: GI
Outline: (§2)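 NCI 56-line screen, single-dose primary assay at 10^-5 M. Cells grown in RPMI 1640 with 5% FBS and 2 mM L-glutamine, plated at 5000–40,000 cells/well and held 24 h at 37 °C, 5% CO2 before drug addition. Compound was given from DMSO stock, exposure 48 h, then TCA fixation and SRB staining with absorbance at 515 nm. % growth is taken relative to time-zero and untreated controls.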

[4] = Growth inhibition of human TK10 cells at 10 uM after 48 hrs by SRB method; details: TK-10, 48 h, read-out: GI; outline: as §2
[5] = test system: SN12C; experiment: Growth inhibition of human SN12C cells at 10 uM after 48 hrs by SRB method; details: read-out: GI; outline: as §1
[6] = Growth inhibition of human Caki1 cells at 10 uM after 48 hrs by SRB method; details: CAKI-1, 48 h, read-out: GI; outline: as §1
[7] = test system: A498; experiment: Growth inhibition of human A498 cells at 10 uM after 48 hrs by SRB method; details: A498, 48 h, read-out: GI; outline: as §1
[8] = test system: 786-0; experiment: Growth inhibition of human 786-0 cells at 10 uM after 48 hrs by SRB method; details: 786-0, 48 h, read-out: GI; outline: as §1
[9] = test system: NCI/ADR-RES; experiment: Growth inhibition of human NCI/ADR-RES cells at 10 uM after 48 hrs by SRB method; details: read-out: GI; outline: as §1
[10] = Growth inhibition of human OVCAR8 cells at 10 uM after 48 hrs by SRB method; details: OVCAR-8, 48 h, read-out: GI; outline: as §1
[11] = Growth inhibition of human OVCAR4 cells at 10 uM after 48 hrs by SRB method; details: OVCAR-4, 48 h, read-out: GI; outline: as §1
[12] = Growth inhibition of human OVCAR3 cells at 10 uM after 48 hrs by SRB method; details: OVCAR-3, 48 h, read-out: GI; outline: as §1
[13] = Growth inhibition of human UACC62 cells at 10 uM after 48 hrs by SRB method; details: UACC-62, 48 h, read-out: GI; outline: as §2
[14] = Growth inhibition of human UACC257 cells at 10 uM after 48 hrs by SRB method; details: UACC-257, 48 h, read-out: GI; outline: as §2
[15] = test system: SK-MEL-5; experiment: Growth inhibition of human SK-MEL-5 cells at 10 uM after 48 hrs by SRB method; details: SK-MEL-5, 48 h, read-out: GI; outline: as §1
[16] = test system: SK-MEL-2; experiment: Growth inhibition of human SK-MEL-2 cells at 10 uM after 48 hrs by SRB method; details: SK-MEL-2, 48 h, read-out: GI; outline: as §1
[17] = test system: MDA-MB-435; experiment: Growth inhibition of human MDA-MB-435 cells at 10 uM after 48 hrs by SRB method; details: MDA-MB-435, 48 h, read-out: GI; outline: as §1
[18] = Growth inhibition of human SF295 cells at 10 uM after 48 hrs by SRB method; details: SF-295, 48 h, read-out: GI; outline: as §1
[19] = Growth inhibition of human SF268 cells at 10 uM after 48 hrs by SRB method; details: SF-268, 48 h, read-out: GI; outline: as §1
[20] = test system: HT-29; experiment: Growth inhibition of human HT-29 cells at 10 uM after 48 hrs by SRB method; details: HT-29, 48 h, read-out: GI; outline: as §1
[21] = Growth inhibition of human HCT116 cells at 10 uM after 48 hrs by SRB method; details: HCT-116, 48 h, read-out: GI; outline: as §1
[22] = Growth inhibition of human COLO205 cells at 10 uM after 48 hrs by SRB method; details: COLO 205, 48 h, read-out: GI; outline: as §1
[23] = test system: NCI-H522; experiment: Growth inhibition of human NCI-H522 cells at 10 uM after 48 hrs by SRB method; details: NCI-H522, 48 h, read-out: GI; outline: as §1
[24] = test system: NCI-H226; experiment: Growth inhibition of human NCI-H226 cells at 10 uM after 48 hrs by SRB method; details: NCI-H226, 48 h, read-out: GI; outline: as §1
[25] = Growth inhibition of human HOP92 cells at 10 uM after 48 hrs by SRB method; details: HOP-92, 48 h, read-out: GI; outline: as §1
[26] = test system: A549; experiment: Growth inhibition of human A549 cells at 10 uM after 48 hrs by SRB method; details: A549, 48 h, read-out: GI; outline: as §1
[27] = test system: SR; experiment: Growth inhibition of human SR cells at 10 uM after 48 hrs by SRB method; details: read-out: GI; outline: as §1
[28] = Growth inhibition of human […] cells at 10 uM after 48 hrs by SRB method; details: read-out: GI; outline: as §1
[29] = Growth inhibition of human MOLT4 cells at 10 uM after 48 hrs by SRB method; details: MOLT-4, 48 h, read-out: GI; outline: as §1
[30] = test system: K562; experiment: Growth inhibition of human K562 cells at 10 uM after 48 hrs by SRB method; details: K562, 48 h, read-out: GI; outline: as §1
[31] = Growth inhibition of human HL-60(TB) cells at 10 uM after 48 hrs by SRB method; details: HL-60, 48 h, read-out: GI
Outline: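 NCI single-dose primary screen at 10^-5 M, 48 h exposure. Cells grown in RPMI 1640 with 5% FBS and 2 mM L-glutamine. Suspension cells fixed in situ with TCA (final 16%), stained with SRB, absorbance read at 515 nm. Percent growth inhibition calculated against time-zero and untreated control plates.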

[32] = test system: CCRF-CEM; experiment: Growth inhibition of human CCRF-CEM cells at 10 uM after 48 hrs by SRB method; details: read-out: GI; outline: as §1
[33] = test system: T47D; experiment: Growth inhibition of human T47D cells at 10 uM after 48 hrs by SRB method; details: read-out: GI; outline: as §2
[34] = test system: MDA-MB-468; experiment: Growth inhibition of human MDA-MB-468 cells at 10 uM after 48 hrs by SRB method; details: MDA-MB-468, 48 h, read-out: GI; outline: as §1

In the case of `O=C(CN1CCN(c2nnc(-c3ccccc3)c3ccccc23)CC1)Nc1nc(-c2ccc(Cl)cc2)cs1`, the inhibition of growth at 10 µM [1] is reported as 44%, the inhibition of growth at 10 µM [2] is reported as 56% and the inhibition of growth at 10 µM [3] is reported as 50%. The inhibition of growth at 10 µM [4] was 41%, the inhibition of growth at 10 µM [5] was 30% and the inhibition of growth at 10 µM [6] was 41%. The inhibition of growth at 10 µM [7] was 52%, the inhibition of growth at 10 µM [8] was 30% and the inhibition of growth at 10 µM [9] was 39%. It also gave an inhibition of growth at 10 µM [10] of 37%, an inhibition of growth at 10 µM [11] of 30% and an inhibition of growth at 10 µM [12] of 31%. For the same compound, the inhibition of growth at 10 µM [13] was 36%, the inhibition of growth at 10 µM [14] was 45% and the inhibition of growth at 10 µM [15] was 56%. It also gave an inhibition of growth at 10 µM [16] of 31%, an inhibition of growth at 10 µM [17] of 31% and an inhibition of growth at 10 µM [18] of 38%. For the same compound, the inhibition of growth at 10 µM [19] was 32%, the inhibition of growth at 10 µM [20] was 32% and the inhibition of growth at 10 µM [21] was 38%. The inhibition of growth at 10 µM [22] was 32%, the inhibition of growth at 10 µM [23] was 47% and the inhibition of growth at 10 µM [24] was 31%. The inhibition of growth at 10 µM [25] was 31%, the inhibition of growth at 10 µM [26] was 45% and the inhibition of growth at 10 µM [27] was 53%. The inhibition of growth at 10 µM [28] was 58%, the inhibition of growth at 10 µM [29] was 64% and the inhibition of growth at 10 µM [30] was 60%. The inhibition of growth at 10 µM [31] was 45%, the inhibition of growth at 10 µM [32] was 38% and the inhibition of growth at 10 µM [33] was 65%. The inhibition of growth at 10 µM [34] was 66%.
